Experimental data taken from ChEMBL document CHEMBL3297691, “Development and bioorthogonal activation of palladium-labile prodrugs of gemcitabine” (J Med Chem, 2014).
Active and inactive are the calls of the source. The calls are words filed in the database; no cut-off is given here.

How the values were obtained:
[1] = species on record: Danio rerio; test: Prodrug conversion in zebrafish yolk assessed as formation of rhodamine 110 at 5 uM after 24 hrs by fluorescence microscopic analysis in presence of palladium-resins; conditions: in vivo
[2] = Cytotoxicity against human MIAPaCa2 cells after 5 days by PrestoBlue assay; format: functional, cell-based; conditions: MIA PaCa-2, 96 h, in the assay text read “4 days” for “5 days”
[3] = Cytotoxicity against human BxPC3 cells after 5 days by PrestoBlue assay; format: functional, cell-based; conditions: BXPC-3, 96 h, in the assay text read “4 days” for “5 days”
[4] = Prodrug conversion in phosphate buffered saline assessed as compound retention time at 100 uM after 6 to 24 hrs by HPLC analysis in presence of palladium-resins; format: physicochemical; conditions: buffer
In short: (§1)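 Prodrug at 100 μM in PBS (300 mOsm/kg, pH 7.4) was shaken at 1400 rpm and 37 °C with Pd0-resins (1 mg/mL, 4.4% w/w Pd; [Pd0] 400 μM). Samples were taken at 0, 6 and 24 h for reverse-phase HPLC with UV at 280 nm: water/acetonitrile with 0.1% formic acid, 95:5 to 5:95 over 3 min.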

[5] = test system: BXPC-3; test: Cytotoxicity against human BxPC3 cells at 100 nM after 5 days by PrestoBlue assay in presence of palladium-resins; format: functional, cell-based
In short: (§2)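 BxPC-3 (RPMI; 2,500 cells/well) or Mia PaCa-2 (DMEM; 1,000 cells/well) in 10% FBS and 2 mM L-glutamine were grown 48 h, then given fresh medium with compound (3, 10, 30, 100, 300 nM), with or without Pd0-resins (0.67 mg/mL), in 0.1% DMSO. After 5 days at 37 °C and 5% CO2, PrestoBlue (10% v/v) was added for 60 min; fluorescence ex 540/em 590 nm, normalized to DMSO wells; n = 3.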

[6] = Cytotoxicity against human BxPC3 cells after 4 days by PrestoBlue assay; conditions: BXPC-3, 96 h
[7] = Toxicity in human MIAPaCa2 cells assessed as induction of DNA damage by measuring phosphorylated gamma-H2AX level at 300 nM after 24 hrs by immunofluorescence analysis in presence of palladium-resins; format: cell-based; conditions: mia paca-2, 24 h, 0.3 µM
In short: (§3)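 Mia PaCa-2 cells (2,000/well, DMEM) were grown 48 h, then treated 24 h at 300 nM in 0.1% DMSO, with or without Pd0-resins (0.67 mg/mL). The prodrug–resin mix was preincubated 24 h at 37 °C before addition. Cells were fixed in 4% paraformaldehyde and permeabilized with 0.1% Triton X-100. Staining used rabbit anti-phospho-H2AX Ser139 (1:400, 1 h, RT), then Alexa 488 secondary, Hoechst and phalloidin. Imaged by confocal microscopy.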

[8] = Cytotoxicity against human BxPC3 cells at 10 to 100 nM after 5 days by PrestoBlue assay; format: cell-based; conditions: bxpc-3, 120 h, 0.1 µM
In short: as §2

[9] = test system: MIA PaCa-2; test: Cytotoxicity against human MIAPaCa2 cells at 30 to 300 nM after 5 days by PrestoBlue assay in presence of palladium-resins; format: functional, cell-based
In short: as §2

[10] = Prodrug conversion in phosphate buffered saline assessed as formation of gemcitabine at 100 uM after 24 hrs by HPLC analysis in presence of palladium-resins; format: physicochemical; conditions: buffer
In short: as §1

[11] = Cytotoxicity against human MIAPaCa2 cells at 30 to 300 nM after 5 days by PrestoBlue assay; format: cell-based; conditions: mia paca-2, 120 h, 0.3 µM
In short: as §2

[12] = Toxicity in human BxPC3 cells assessed as cell growth at 30 nM up to 120 hrs by IncuCyte ZOOM analysis; format: cell-based; conditions: bxpc-3, 120 h, 0.03 µM
In short: (§4)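 BxPC-3 cells in RPMI with 10% FBS and 2 mM L-glutamine were treated once at 30 nM. Wells were imaged every 3 h for 5 d (120 h) by IncuCyte ZOOM inside the incubator (37 °C, 5% CO2). Confluence came from image analysis; n = 3, ± SD.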

[13] = Toxicity in human MIAPaCa2 cells assessed as induction of DNA damage by measuring phosphorylated gamma-H2AX level at 300 nM after 24 hrs by immunofluorescence analysis; format: cell-based; conditions: mia paca-2, 24 h, 0.3 µM
In short: as §3

[14] = test system: BXPC-3; test: Cytotoxicity against human BxPC3 cells at 30 nM up to 120 hrs by IncuCyte ZOOM analysis; format: functional, cell-based
In short: as §4

[15] = Prodrug conversion in phosphate buffered saline assessed as half life of formation of gemcitabine at 100 uM by HPLC analysis in presence of palladium-resins; format: physicochemical; conditions: buffer
[16] = test system: BXPC-3; test: Cytotoxicity against human BxPC3 cells at 10 to 100 nM after 5 days by PrestoBlue assay in presence of palladium-resins; format: functional, cell-based
In short: as §2

[17] = Prodrug conversion in phosphate buffered saline assessed as gemcitabine retention time at 100 uM after 6 to 24 hrs by HPLC analysis in presence of palladium-resins; format: physicochemical; conditions: buffer
In short: as §1

[18] = Cytotoxicity against human MIAPaCa2 cells after 4 days by PrestoBlue assay; conditions: MIA PaCa-2, 96 h

In the case of `O=C(Nc1ccc2c(c1)Oc1cc(NC(=O)OCc3ccccc3)ccc1C21OC(=O)c2ccccc21)OCc1ccccc1`, the Drug metabolism [1] is reported as “metabolite_notdetected”.
For `Nc1ccn([C@H]2O[C@H](COC(=O)OCc3ccccc3)[C@@H](O)C2(F)F)c(=O)n1`, the EC50 [2] was 29 nM and the EC50 [3] was 12 nM.
With `O=C(Nc1ccn([C@H]2O[C@H](CO)[C@@H](O)C2(F)F)c(=O)n1)OCc1ccccc1` the Retention_time [4] was 2.96 min, the Activity [5] was “inactive” and the EC50 [6] was 253 nM. For the same compound, the EC50 [2] was 94 nM.
In the case of `C#CCOC(=O)Nc1ccn([C@H]2O[C@H](CO)[C@@H](O)C2(F)F)c(=O)n1`, the Activity [7] is reported as “Toxic”, the Activity [8] is reported as “Non-toxic” and the Activity [9] is reported as “Active”. For the same compound, the Drug metabolism [10] was “Active”, the Activity [11] was “Non-toxic” and the Activity [12] was 100%. The Retention_time [4] was 2.45 min, the Activity [13] was “Non-toxic” and the Activity [5] was “Active”. For the same compound, the Activity [14] was “Active”, the EC50 [2] was 1400 nM and the t1/2 [15] was less than 6 h. For the same compound, the EC50 [3] was 237 nM and the Activity [16] was “Active”.
`Nc1ccn([C@@H]2O[C@H](CO)[C@@H](O)C2(F)F)c(=O)n1` [GEMCITABINE] gave an EC50 [2] of 2000 nM, an EC50 [3] of 10 nM and a Retention_time [17] of 0.93 min.
Work on `C#CCOC(=O)OC[C@H]1O[C@H](n2ccc(N)nc2=O)C(F)(F)[C@@H]1O` yielded an EC50 [18] of 45 nM and an EC50 [3] of 13 nM.
For `C#CCOC(=O)Nc1ccc2c(c1)Oc1cc(NC(=O)OCC#C)ccc1C21OC(=O)c2ccccc21`, the Drug metabolism [1] was “metabolite_detected”.
Compound `C=CCOC(=O)OC[C@H]1O[C@H](n2ccc(N)nc2=O)C(F)(F)[C@@H]1O` has an EC50 [2] of 27 nM and an EC50 [3] of 22 nM.
For `C=CCOC(=O)Nc1ccn(C2O[C@H](CO)[C@@H](O)C2(F)F)c(=O)n1` (single isomer, unassigned), the Activity [8] was “Non-toxic”, the Activity [9] was “Active” and the Drug metabolism [10] was “Active”. The Activity [11] was “Non-toxic”, the Activity [12] was 100% and the Retention_time [4] was 2.56 min. For the same compound, the Activity [5] was “Active”, the Activity [14] was “Active” and the EC50 [6] was 335 nM. The EC50 [2] was 900 nM and the Activity [16] was “Active”.
